Assay results taken from ChEMBL document CHEMBL1765024, “Fluorescent cyclin-dependent kinase inhibitors block the proliferation of human breast cancer cells” (Bioorg Med Chem, 2011).
Active and inactive are the calls of the source. The calls are words filed in the database; no cut-off is given here.

What was measured:
[1] = system: MCF7; experiment: Induction of apoptosis in human MCF7 cells assessed as early apoptotic cells at 10 uM after 24 hrs using annexinV-propidium iodide staining by flow cytometry (reference value: 4.24%); assay type: functional
[2] = system: MDA-MB-231; experiment: Antiproliferative activity against estrogen receptor-deficient human MDA-MB-231 cells after 48 hrs by WST-1 assay; assay type: functional, cell-based; conditions: MDA-MB-231, 48 h
How it was run: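 Cells seeded at 3000/well in DMEM with 10% FBS and left 24 h. Compounds in DMSO were serially diluted in medium (1–100 µM) and added in triplicate. WST-1 was read 48 h after addition: 2–3 h incubation, absorbance at 450 nm with 630 nm reference. IC50 interpolated from log concentration versus fraction surviving; mean (SEM) of triplicate experiments.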

[3] = Antiproliferative activity against human CL 10.3 cells expressing p-glycoprotein after 72 hrs by WST-1 assay; assay type: functional, cell-based
How it was run: (§1)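 MCF-7 and its P-glycoprotein-overexpressing MDR subline CL 10.3 were grown in DMEM with 10% heat-inactivated FBS. Compounds in DMSO were serially diluted in medium and given to cells for 72 h. Read-out was WST-1 reduction (450 nm, 630 nm reference). IC50 interpolated from log concentration versus fraction surviving; mean (SEM) of triplicates. Ratio is CL 10.3 IC50 over MCF-7 IC50.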

[4] = system: MDA-MB-231; experiment: Induction of apoptosis in human MDA-MB-231 cells assessed as decrease in cell number at 10 uM after 48 hrs using propidium iodide staining by confocal microscopic analysis; assay type: functional, cell-based
[5] = system: MDA-MB-231; experiment: Induction of apoptosis in human MDA-MB-231 cells assessed as decrease in caspase 3 protein level at 10 uM after 48 hrs by Western blotting; assay type: functional, cell-based
[6] = system: MCF7; experiment: Induction of apoptosis in human MCF7 cells assessed as decrease in cell number at 10 uM after 48 hrs using propidium iodide staining by confocal microscopic analysis; assay type: functional, cell-based
[7] = molecular target: Cyclin-dependent kinase 7/ cyclin H (Homo sapiens) (UniProt P51946+P50613); experiment: Inhibition of human CDK7/cyclinH/MAT1 at 0.1 uM after 40 mins relative to control; assay type: protein-complex assay
How it was run: (§2)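 Radiometric screen at 100 nM compound against purified human CDK/cyclin (5–10 mU). Incubation 40 min at room temperature, stopped with phosphoric acid. Read by filtermat scintillation. Activity expressed as % of control, N = 2.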

[8] = system: MCF7; experiment: Cell cycle arrest in human MCF7 cells assessed as accumulation at sub G1 phase at 5 to 10 uM after 24 hrs using propidium iodide staining by flow cytometry; assay type: functional, cell-based
How it was run: (§3)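 Asynchronous cells were treated with 5 or 10 µM compound or DMSO for 24 h (also 16 and 40 h). They were trypsinized, washed in PBS and fixed/permeabilized in 70% ethanol. Staining was with RNase and propidium iodide for 30 min in the dark at room temperature, followed by flow cytometry. Phase percentages are given minus DMSO control; mean of triplicates.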

[9] = system: MCF7; experiment: Drug uptake in human MCF7 cell cytoplasm at 10 uM after 1 hr using propidium iodide staining by two-photon confocal microscopy; assay type: ADME, cell-based; conditions: mcf7, 1 h
How it was run: (§4)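 Cells (5 × 10^5) were treated with 10 µM compound for 1 h, PBS-washed and fixed in 4% formaldehyde. Nuclei were stained with propidium iodide for 5 min before mounting. Imaging used two-photon confocal microscopy, 63× oil, excitation 720 nm, emission 480–520 nm, with DIC for morphology.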

[10] = molecular target: Cyclin-dependent kinase 1/cyclin B1 (Homo sapiens) (UniProt P06493+P14635); conditions: at 0.1 µM
[11] = system: MDA-MB-231; experiment: Induction of apoptosis in human MDA-MB-231 cells assessed as reduction of cdc2 phosphorylation at T161 catalytic site at 10 uM by Western blot analysis; assay type: functional, cell-based; conditions: TDE = time-dependent effect
How it was run: (§5)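 MDA-MB-231 cells were treated with 10 µM compound for 1, 3, 6, 12 and 24 h and lysed. Equal protein was resolved by 10% SDS–PAGE and immunoblotted for phospho-cdc2 (T161, Y15), cdc2 and cyclin B, with actin as loading standard and ECL detection.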

[12] = system: MDA-MB-231; experiment: Drug uptake in human MDA-MB-231 cell cytoplasm at 10 uM after 3 to 24 hrs using propidium iodide staining by two-photon confocal microscopy; assay type: ADME, cell-based; conditions: mda-mb-231, 10 µM
[13] = system: MDA-MB-231; experiment: Cell cycle arrest in human MDA-MB-231 cells assessed as accumulation at G2/M phase at 5 to 10 uM after 16 to 40 hrs using propidium iodide staining by flow cytometry; assay type: functional, cell-based; how it was run: as §3
[14] = system: MCF7; experiment: Cell cycle arrest in human MCF7 cells assessed as accumulation at G2/M phase at 5 to 10 uM after 24 hrs using propidium iodide staining by flow cytometry; assay type: functional, cell-based; how it was run: as §3
[15] = system: MCF7; experiment: Induction of apoptosis in human MCF7 cells assessed as necrotic cells at 10 uM after 24 hrs using annexinV-propidium iodide staining by flow cytometry (reference value: 12.09%); assay type: functional
[16] = molecular target: CDK9/cyclin T1 (Homo sapiens) (UniProt O60563+P50750); experiment: Inhibition of at human CDK9/cyclin T1 at 0.1 uM after 40 mins relative to control; assay type: protein-complex assay; how it was run: as §2
[17] = system: MDA-MB-231; experiment: Induction of apoptosis in human MDA-MB-231 cells assessed as increase in Bax protein level at 10 uM after 48 hrs by Western blotting; assay type: functional, cell-based
How it was run: (§6)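 MDA-MB-231 cells were treated with vehicle or 10 µM compound for 48 h (and 72 h). Lysates were cleared and protein measured by BCA. Equal protein was run on 10% SDS–PAGE and transferred to PVDF, blocked in 5% milk overnight, and probed 2 h with anti-Bcl-2, Bax or PARP. HRP secondary was applied for 1 h, with ECL detection.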

[18] = system: MDA-MB-231; experiment: Cell cycle arrest in human MDA-MB-231 cells assessed as accumulation at G2/M phase treated at 10 uM for 24 hrs measured after drug washout following 48 hrs growth recovery using propidium iodide staining by flow cytometry; assay type: functional, cell-based
How it was run: (§7)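 Exponentially growing cells exposed 24 h, then held a further 48 h in compound-free medium. Cells trypsinized, pelleted, PBS-washed, permeabilized in 70% ethanol, stained 30 min in the dark at room temperature with PI plus RNase, and analysed by flow cytometry. Phase percentages given after subtracting untreated control. Mean of triplicate experiments.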

[19] = system: MCF7; experiment: Ratio of IC50 for human CL 10.3 cells expressing p-glycoprotein to IC50 for human MCF7 cells; assay type: functional; how it was run: as §1
[20] = system: MDA-MB-231; experiment: Drug uptake in human MDA-MB-231 cell cytoplasm at 10 uM after 1 hr using propidium iodide staining by two-photon confocal microscopy; assay type: ADME, cell-based; conditions: mda-mb-231, 1 h; how it was run: as §4
[21] = system: MDA-MB-231; experiment: Induction of apoptosis in human MDA-MB-231 cells assessed as reduction of cdc2 phosphorylation at Y15 regulatory site at 10 uM by Western blot analysis; assay type: functional, cell-based; conditions: TDE = time-dependent effect; how it was run: as §5
[22] = system: MDA-MB-231; experiment: Cell cycle arrest in human MDA-MB-231 cells assessed as accumulation at G2/M phase treated at 5 uM for 24 hrs measured after drug washout following 48 hrs growth recovery using propidium iodide staining by flow cytometry; assay type: functional, cell-based; how it was run: as §7
[23] = system: MCF7; experiment: Induction of apoptosis in human MCF7 cells assessed as aberrant gross morphological changes at 10 uM after 48 hrs using propidium iodide staining by confocal microscopic analysis; assay type: functional, cell-based
[24] = system: MDA-MB-231; experiment: Induction of apoptosis in human MDA-MB-231 cells assessed as decrease in Bcl2 protein level at 10 uM after 48 hrs by Western blotting; assay type: functional, cell-based; how it was run: as §6
[25] = molecular target: CDK3/cyclin E (Homo sapiens) (UniProt P24864+O96020+Q00526); experiment: Inhibition of human CDK3/cyclin E at 0.1 uM after 40 mins relative to control; assay type: protein-complex assay; how it was run: as §2
Sequence of CDK3/cyclin E (Homo sapiens) (O96020 whole entry, looked up): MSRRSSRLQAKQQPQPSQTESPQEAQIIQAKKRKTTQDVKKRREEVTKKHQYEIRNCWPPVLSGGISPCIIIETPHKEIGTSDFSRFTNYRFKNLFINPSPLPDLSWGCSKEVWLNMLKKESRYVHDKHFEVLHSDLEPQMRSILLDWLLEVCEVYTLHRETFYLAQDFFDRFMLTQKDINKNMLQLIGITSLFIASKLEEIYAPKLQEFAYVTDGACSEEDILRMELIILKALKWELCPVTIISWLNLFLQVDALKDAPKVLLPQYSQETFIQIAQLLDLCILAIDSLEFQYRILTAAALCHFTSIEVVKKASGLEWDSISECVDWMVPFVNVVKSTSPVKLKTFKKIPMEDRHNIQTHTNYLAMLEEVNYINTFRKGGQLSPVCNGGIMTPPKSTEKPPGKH
Sequence of CDK3/cyclin E (Homo sapiens) (P24864 whole entry, looked up): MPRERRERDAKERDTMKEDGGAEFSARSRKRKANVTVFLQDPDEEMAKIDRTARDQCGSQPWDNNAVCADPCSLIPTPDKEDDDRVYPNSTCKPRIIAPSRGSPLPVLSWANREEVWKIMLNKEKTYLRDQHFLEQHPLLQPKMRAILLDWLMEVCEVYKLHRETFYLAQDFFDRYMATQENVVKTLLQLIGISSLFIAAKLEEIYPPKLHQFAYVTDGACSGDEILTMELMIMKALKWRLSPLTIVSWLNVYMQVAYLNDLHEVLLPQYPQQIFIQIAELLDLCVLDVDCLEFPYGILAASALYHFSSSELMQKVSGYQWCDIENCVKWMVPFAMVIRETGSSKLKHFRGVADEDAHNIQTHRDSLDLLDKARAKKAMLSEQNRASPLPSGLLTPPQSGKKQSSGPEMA
Sequence of CDK3/cyclin E (Homo sapiens) (Q00526 whole entry, looked up): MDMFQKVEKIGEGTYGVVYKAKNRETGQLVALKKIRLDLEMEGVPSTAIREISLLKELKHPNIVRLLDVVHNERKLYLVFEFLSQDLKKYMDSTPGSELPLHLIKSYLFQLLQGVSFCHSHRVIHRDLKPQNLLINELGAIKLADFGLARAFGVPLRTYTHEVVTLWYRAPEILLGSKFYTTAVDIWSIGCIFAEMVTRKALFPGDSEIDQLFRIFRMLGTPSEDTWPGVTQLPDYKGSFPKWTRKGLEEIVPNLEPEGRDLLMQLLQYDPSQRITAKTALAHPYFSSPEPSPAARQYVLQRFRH

Sequence of Cyclin-dependent kinase 1/cyclin B1 (Homo sapiens) (P06493 whole entry, looked up): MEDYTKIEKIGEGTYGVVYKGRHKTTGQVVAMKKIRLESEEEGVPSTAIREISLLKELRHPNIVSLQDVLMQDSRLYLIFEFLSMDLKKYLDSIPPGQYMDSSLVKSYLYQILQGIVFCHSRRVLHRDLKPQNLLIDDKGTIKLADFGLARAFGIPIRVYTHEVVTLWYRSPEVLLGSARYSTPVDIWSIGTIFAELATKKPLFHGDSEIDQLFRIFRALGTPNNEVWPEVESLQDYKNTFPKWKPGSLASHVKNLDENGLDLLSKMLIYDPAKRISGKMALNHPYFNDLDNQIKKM
Sequence of Cyclin-dependent kinase 1/cyclin B1 (Homo sapiens) (P14635 whole entry, looked up): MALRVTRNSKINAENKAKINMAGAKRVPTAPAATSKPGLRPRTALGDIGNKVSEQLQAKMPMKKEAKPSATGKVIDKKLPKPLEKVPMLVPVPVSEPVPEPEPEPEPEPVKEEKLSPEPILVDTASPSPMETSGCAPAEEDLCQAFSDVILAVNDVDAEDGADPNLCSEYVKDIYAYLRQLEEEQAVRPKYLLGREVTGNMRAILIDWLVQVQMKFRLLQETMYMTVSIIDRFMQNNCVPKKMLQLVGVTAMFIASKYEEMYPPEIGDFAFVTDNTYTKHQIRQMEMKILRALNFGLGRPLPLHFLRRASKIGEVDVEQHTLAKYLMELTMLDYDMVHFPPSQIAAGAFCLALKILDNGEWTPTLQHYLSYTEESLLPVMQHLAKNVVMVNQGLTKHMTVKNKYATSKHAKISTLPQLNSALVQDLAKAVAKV

CC(C)[C@H](CO)Nc1nc(Nc2ccc(C(=O)NCCNS(=O)(=O)c3cccc4c(N(C)C)cccc34)c(Cl)c2)c2ncn(C(C)C)c2n1
Activity [1]: 10.53% | IC50 [2]: 4.06 µM | IC50 [3]: 44.1 µM | Activity [4]: Active | Activity [5]: Active | Activity [6]: Active | inhibition [7]: 69% | Activity [8]: Active | Activity [9]: Active | inhibition [10]: 35% | inhibition [11]: tde | Activity [12]: Active | Activity [13]: Active | Activity [14]: Active | Activity [15]: 17.15% | inhibition [16]: 67% | Activity [17]: Active | Activity [18]: Active | Ratio IC50 [19]: 9.8 | Activity [20]: Active | inhibition [21]: tde | Activity [22]: Active | Activity [23]: Active | Activity [24]: Active | inhibition [25]: 65%
